Measurements reported in ChEMBL document CHEMBL2163315, “Synthesis and SAR of geminal substitutions at the C5' carbosugar position of pyrimidine-derived HCV inhibitors” (Bioorg Med Chem Lett, 2012).

How the values were obtained:
[1] = Oral bioavailability in cynomolgus monkey at 3 mg/kg; assay type: ADME, organism-based, Macaca fascicularis; conditions: in vivo
[2] = AUC (0 to 24 hrs) in dog at 3 mg/kg, po; assay type: ADME, organism-based, Canis lupus familiaris; design: time < 24 hr, dose 3 mg/kg, route oral; conditions: plasma
Outline: (§1)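 Oral dosing at 3 mpk to dog and monkey. Plasma exposure monitored over 0–24 h.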

[3] = Oral bioavailability in dog at 3 mg/kg; assay type: ADME, organism-based, Canis lupus familiaris; conditions: in vivo
[4] = Cytotoxicity against human hepatoma cells assessed as inhibition of [methyl-14C]thymidine incorporation in DNA after 3 days by scintillation proximity assay; assay type: cell-based; conditions: for CC50 at 72 h: human hepatoma cells
Outline: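 Replicon cells seeded in scintillating microplates one day before treatment. Various inhibitor concentrations added in triplicate together with [methyl-14C]-thymidine (final 0.5 µCi/mL media) and incubated three days. Incorporated label read by scintillation proximity counting. DNA CC50 is the concentration giving 50% inhibition of thymidine incorporation relative to vehicle-treated cells.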

[5] = Drug uptake in rat liver at 10 mg/kg, po after 6 hrs; assay type: ADME, organism-based; design: dose 10 mg/kg, route oral; conditions: read-out: Drug uptake
Outline: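 Rats dosed orally at 10 mpk. Compound concentration in liver measured at 6 h.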

[6] = AUC (0 to 24 hrs) in rat at 10 mg/kg, po; assay type: ADME, organism-based; design: time < 24 hr, dose 10 mg/kg, route oral; conditions: plasma
Outline: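 Oral dosing to rats at 10 mpk. Plasma exposure monitored over 0–24 h.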

[7] = Oral bioavailability in rat at 10 mg/kg; assay type: ADME, organism-based; conditions: in vivo
[8] = Cytotoxicity against human hepatoma cells assessed as effect on cellular GAPDH RNA level; assay type: cell-based
[9] = AUC (0 to 24 hrs) in cynomolgus monkey at 3 mg/kg, po; assay type: ADME, organism-based, Macaca fascicularis; design: time < 24 hr, dose 3 mg/kg, route oral; conditions: plasma; outline: as §1
[10] = Cytotoxicity against human hepatoma cells after 3 days by MTS assay; assay type: cell-based
Outline: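 Replicon cells treated the same way as in the replicon activity assay (DMSO vehicle, 10% FBS, 3 days). Viability read three days post dosing by MTS (CellTiter 96 Aqueous One). CC50 is the concentration giving 50% inhibition relative to vehicle-treated cells.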

Hepatitis C virus = experiment: Antiviral activity against Hepatitis C virus genotype 1b Con1 infected in human hepatoma cells assessed as inhibition of viral RNA replication by subgenomic replicon assay; assay type: functional, organism-based, Hepacivirus hominis; conditions: genotype 1b Con 1
Outline: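 Subgenomic 1b-Con1 replicon cells seeded at 5000 cells/well one day before dosing. Compound in DMSO added as 10 serial twofold dilutions in triplicate (final 0.5% DMSO, 10% FBS). Cells harvested three days post dosing. Replicon RNA quantified by real-time RT-PCR (Taqman), normalised to GAPDH RNA as endogenous control. EC50 calculated from the dose-response.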

[11] = AUC (0 to 6 hrs) in rat at 10 mg/kg, po; assay type: ADME, organism-based; design: time < 6 hr, dose 10 mg/kg, route oral; conditions: plasma
Outline: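 Single oral dose of 10 mpk given to rats, as HCl salt. Plasma exposure expressed as AUC over 0–6 h.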

| Structure (SMILES) | bioavailability [1] | AUC(0-t) at 24 h [2] | bioavailability [3] | concentration at 6 h [5] | AUC(0-t) at 24 h [6] | bioavailability [7] | AUC(0-t) at 24 h [9] | EC50 (Hepatitis C virus) | AUC(0-t) at 6 h [11] | CC50 at 72 h [4] | CC50 [8] | CC50 at 72 h [10] | CC25 ([4]; 72 h) |
| --- | --- | --- | --- | --- | --- | --- | --- | --- | --- | --- | --- | --- | --- |
| Cc1nc(N[C@H](C)c2ccc(OC(F)(F)F)cc2)nc(N[C@@H]2C[C@H](C(C)(C)O)[C@@H](O)[C@H]2O)c1-c1nc2c(C)nccc2s1 | – | – | – | – | – | – | – | 0.18 µM | 1.2 µM·h | – | > 25 µM | > 25 µM | – |
| Cc1nc(NCCN(C)C)nc(N[C@@H]2C[C@H](C(C)(C)O)[C@@H](O)[C@H]2O)c1-c1nc2c(C)nccc2s1 | – | – | – | – | – | – | – | 0.13 µM | – | – | 7 µM | 12 µM | – |
| Cc1nc(NCC2CC2)nc(N[C@@H]2C[C@H](CO)[C@@H](O)[C@H]2O)c1-c1nc2cnccc2s1 | – | – | – | – | – | – | – | – | – | – | 3 µM | – | – |
| Cc1nc(NCC2CC2)nc(N[C@@H]2C[C@H](C(C)(C)O)[C@@H](O)[C@H]2O)c1-c1nc2cnccc2s1.Cl | – | – | – | – | – | – | – | 0.02 µM | 8.5 µM·h | – | > 12 µM | > 12 µM | – |
| Cc1nc(N[C@H](C)C2CC2)nc(N[C@@H]2C[C@H](C(C)(C)O)[C@@H](O)[C@H]2O)c1-c1nc2cnccc2s1 | – | – | – | – | – | – | – | 0.03 µM | 11 µM·h | – | > 25 µM | 25 µM | – |
| COCCNc1nc(C)c(-c2nc3cnccc3s2)c(N[C@@H]2C[C@H](C(C)(C)O)[C@@H](O)[C@H]2O)n1 | – | – | – | – | – | – | – | 0.05 µM | 1.3 µM·h | – | > 25 µM | > 25 µM | – |
| Cc1nc(NCC2CC2)nc(N[C@@H]2C[C@H](C(C)(C)O)[C@@H](O)[C@H]2O)c1-c1nc2c(C)nccc2s1 | 6% | 4.9 µM·h | 66% | 9500 ng/g | 10 µM·h | 39% | 0.3 µM·h | 0.02 µM | – | 25 µM | > 25 µM | > 25 µM | – |
| Cc1nc(N[C@H](C)C2CC2)nc(N[C@@H]2C[C@H](C(C)(C)O)[C@@H](O)[C@H]2O)c1-c1nc2c(C)nccc2s1 | 4% | 2.1 µM·h | 32% | 13700 ng/g | 19 µM·h | 54% | 0.5 µM·h | 0.02 µM | – | > 25 µM | > 25 µM | > 25 µM | – |
| COCCNc1nc(C)c(-c2nc3c(C)nccc3s2)c(N[C@@H]2C[C@H](C(C)(C)O)[C@@H](O)[C@H]2O)n1 | 46% | 0.9 µM·h | 18% | 1900 ng/g | 16 µM·h | 49% | 3.7 µM·h | 0.02 µM | – | 7 µM | > 25 µM | > 25 µM | – |
| Cc1nc(N)nc(N[C@@H]2C[C@H](C(C)(C)O)[C@@H](O)[C@H]2O)c1-c1nc2c(C)nccc2s1 | – | – | – | – | – | – | – | 0.04 µM | – | – | 4 µM | 6 µM | – |
| Cc1nc(NC2CC2)nc(N[C@@H]2C[C@H](C(C)(C)O)[C@@H](O)[C@H]2O)c1-c1nc2c(C)nccc2s1 | – | – | – | – | – | – | – | 0.05 µM | 58 µM·h | – | > 6 µM | > 6 µM | – |
| Cc1nc(N(C)CC2CC2)nc(N[C@@H]2C[C@H](C(C)(C)O)[C@@H](O)[C@H]2O)c1-c1nc2c(C)nccc2s1 | – | – | – | – | – | – | – | 0.09 µM | – | – | > 25 µM | 23 µM | – |

Now from value to compound, other results behind:

| bioavailability [1] | AUC(0-t) at 24 h [2] | bioavailability [3] | concentration at 6 h [5] | AUC(0-t) at 24 h [6] | bioavailability [7] | AUC(0-t) at 24 h [9] | EC50 (Hepatitis C virus) | AUC(0-t) at 6 h [11] | Structure (SMILES) | CC50 at 72 h [4] | CC50 [8] | CC50 at 72 h [10] | CC25 ([4]; 72 h) |
| --- | --- | --- | --- | --- | --- | --- | --- | --- | --- | --- | --- | --- | --- |
| 50% | 4.2 µM·h | 50% | 900 ng/g | 18 µM·h | 81% | 10 µM·h | 0.02 µM | – | COC[C@@H](C)Nc1nc(C)c(-c2nc3c(C)nccc3s2)c(N[C@@H]2C[C@H](C(C)(C)O)[C@@H](O)[C@H]2O)n1 | 25 µM | > 3 µM | > 3 µM | – |
| 45% | 3.2 µM·h | 56% | 1300 ng/g | 6.7 µM·h | 58% | 13 µM·h | 0.02 µM | – | CO[C@H](C)CNc1nc(C)c(-c2nc3c(C)nccc3s2)c(N[C@@H]2C[C@H](C(C)(C)O)[C@@H](O)[C@H]2O)n1 | 25 µM | > 25 µM | > 25 µM | – |
| – | – | – | 1800 ng/g | – | – | – | 0.004 µM | 9.9 µM·h | Cc1nc(NCC2CCCCO2)nc(N[C@@H]2C[C@H](C(C)(C)O)[C@@H](O)[C@H]2O)c1-c1nc2c(C)nccc2s1 (stereo partly drawn) | – | > 25 µM | > 25 µM | 3 µM |
| – | – | – | – | – | – | – | 0.008 µM | 1.6 µM·h | CSCCNc1nc(C)c(-c2nc3c(C)nccc3s2)c(N[C@@H]2C[C@H](C(C)(C)O)[C@@H](O)[C@H]2O)n1 | – | > 25 µM | > 25 µM | – |
| – | – | – | – | – | – | – | 0.02 µM | 0.7 µM·h | COCC1(CNc2nc(C)c(-c3nc4c(C)nccc4s3)c(N[C@@H]3C[C@H](C(C)(C)O)[C@@H](O)[C@H]3O)n2)CC1 | – | > 25 µM | > 25 µM | – |
| – | – | – | – | – | – | – | 0.004 µM | 0.4 µM·h | Cc1nc(NCc2c(F)cc(F)cc2F)nc(N[C@@H]2C[C@H](C(C)(C)O)[C@@H](O)[C@H]2O)c1-c1nc2c(C)nccc2s1 | – | > 25 µM | > 25 µM | – |
| – | – | – | – | – | – | – | 0.01 µM | 1.8 µM·h | Cc1nc(NCC(F)(F)F)nc(N[C@@H]2C[C@H](C(C)(C)O)[C@@H](O)[C@H]2O)c1-c1nc2c(C)nccc2s1 | – | 20 µM | > 12 µM | – |
| – | – | – | – | – | – | – | 0.02 µM | 0.2 µM·h | Cc1nc(NCCN2CCOCC2)nc(N[C@@H]2C[C@H](C(C)(C)O)[C@@H](O)[C@H]2O)c1-c1nc2c(C)nccc2s1 | – | > 25 µM | > 25 µM | – |
| – | – | – | – | – | – | – | 0.02 µM | 1.3 µM·h | Cc1nc(NCC2CC2)nc(N[C@@H]2C[C@H]([C@H](C)O)[C@@H](O)[C@H]2O)c1-c1nc2cnccc2s1.Cl | – | 18 µM | 13 µM | – |
| – | – | – | – | – | – | – | 0.005 µM | 10 µM·h | CCC(O)(CC)[C@H]1C[C@@H](Nc2nc(NCC3CC3)nc(C)c2-c2nc3c(C)nccc3s2)[C@H](O)[C@@H]1O | – | > 6 µM | > 6 µM | – |
| – | – | – | – | – | – | – | 0.01 µM | 1.4 µM·h | CCC(O)(CC)[C@H]1C[C@@H](Nc2nc(NCCOC)nc(C)c2-c2nc3c(C)nccc3s2)[C@H](O)[C@@H]1O | – | > 25 µM | > 25 µM | – |
| – | – | – | – | – | – | – | 0.004 µM | 1.6 µM·h | Cc1nc(NCC2CC2)nc(N[C@@H]2C[C@H](C3(O)CC3)[C@@H](O)[C@H]2O)c1-c1nc2c(C)nccc2s1 | – | > 25 µM | > 25 µM | – |
| – | – | – | – | – | – | – | 0.007 µM | 3.9 µM·h | COCCNc1nc(C)c(-c2nc3c(C)nccc3s2)c(N[C@@H]2C[C@H](C3(O)CC3)[C@@H](O)[C@H]2O)n1 | – | > 25 µM | 13 µM | – |
| – | – | – | – | – | – | – | 0.002 µM | – | COCC(O)(COC)[C@H]1C[C@@H](Nc2nc(NCC3CC3)nc(C)c2-c2nc3c(C)nccc3s2)[C@H](O)[C@@H]1O | 4 µM | > 6 µM | > 6 µM | – |
| – | – | – | – | – | – | – | 0.003 µM | – | CCOCCNc1nc(C)c(-c2nc3c(C)nccc3s2)c(N[C@@H]2C[C@H](C(O)(COC)COC)[C@@H](O)[C@H]2O)n1 | – | > 12 µM | 6 µM | – |
